In ChEMBL document CHEMBL1143769, “Ezetimibe analogs with a reorganized azetidinone ring: Design, synthesis, and evaluation of cholesterol absorption inhibitions” (2007):

Tests used:
Rattus norvegicus [1] = assay: Decrease in LDL-cholesterol levels in high-cholesterol diet fed Wistar rat at 4 mg/kg/day; assay type: functional; parameters: scale not given: the % may be the effect or the level left
Summary of the method: (§1)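 Rats fed a high-cholesterol, high-fat diet; drug suspended in 0.5% sodium carboxymethyl cellulose (40 mg/100 ml) and given intragastrically at 4 mg/kg/day. After a 16 h fast, tail blood was collected and serum total cholesterol and LDL-cholesterol measured. 8–18 rats per group; percent change calculated against high-cholesterol-diet animals.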

Rattus norvegicus [2] = assay: Decrease in total cholesterol levels in high-cholesterol diet fed Wistar rat at 4 mg/kg/day; assay type: functional; parameters: scale not given: the % may be the effect or the level left; summary of the method: as §1

| Compound | Activity (Rattus norvegicus [1]) | Activity (Rattus norvegicus [2]) |
| --- | --- | --- |
| O=C1[C@H](c2ccc(F)cc2)[C@@H](c2ccc(O)cc2)N1CC[C@H](O)c1ccc(F)cc1 | -22% | -26% |
| O=C1[C@H](c2ccc(F)cc2)[C@@H](c2ccc(O)cc2)N1CC[C@@H](O)c1ccc(F)cc1 | -5% | -17% |
| O=C1[C@@H](c2ccc(F)cc2)[C@H](c2ccc(O)cc2)N1CC[C@@H](O)c1ccc(F)cc1 | -35% | -18% |
| O=C1[C@@H](c2ccc(F)cc2)[C@H](c2ccc(O)cc2)N1CC[C@H](O)c1ccc(F)cc1 | -29% | -25% |
| O=C1[C@H](CC[C@H](O)c2ccc(F)cc2)[C@@H](c2ccc(O)cc2)N1c1ccc(F)cc1 [EZETIMIBE] | -47% | -51% |
